ChEMBL document CHEMBL3621102, “Structure-activity study of quinazoline derivatives leading to the discovery of potent EGFR-T790M inhibitors” (Eur J Med Chem, 2015)
Active and inactive are the calls of the source. The rule behind the calls is not given here.

Experiments:
[1] = target: Epidermal growth factor receptor (Homo sapiens, UniProt P00533); assay: Inhibition of EGFR (unknown origin) by ELISA method
NCI-H1975 [2] = assay: Antiproliferative activity against human NCI-H1975 cells assessed as growth inhibition; format: functional
How it was run: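 NCI-H1975 cells were grown in RPMI with 1 mM sodium pyruvate, 10% FBS and 1% penicillin-streptomycin, under humidified 5% CO₂ at 37 °C. Growth inhibition was read as GI₅₀.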

[3] = Apparent volume of distribution in Sprague-Dawley rat at 1 mg/kg, iv incubated for 24 hrs by LC/MS/MS method; format: ADME, organism-based; conditions: in vivo, read-out: Vd(app)
How it was run: (§1)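 Male Sprague-Dawley rats (n = 3) dosed once at 1 mg/kg iv via tail vein, or once at 5 mg/kg by oral gavage, using the same formulation. Serial blood samples were taken over 24 h. Plasma levels were measured by LC/MS/MS (C18 column, 10 mM ammonium formate-0.1% formic acid water/methanol 10/90, ESI positive). Parameters were derived by noncompartmental analysis.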

[4] = Mean residence time in Sprague-Dawley rat at 1 mg/kg, iv incubated for 24 hrs by LC/MS/MS method; format: ADME, organism-based; conditions: in vivo; how it was run: as §1
[5] = AUC (0 to 24 hrs) in Sprague-Dawley rat at 1 mg/kg, iv by LC/MS/MS method; format: ADME, organism-based; set-up: time < 24 hr, dose 1 mg/kg, route intravenous; conditions: in vivo; how it was run: as §1
[6] = Bioavailability in Sprague-Dawley rat at 1 mg/kg, iv incubated for 24 hrs by LC/MS/MS method; format: ADME, organism-based; conditions: in vivo; how it was run: as §1
[7] = Clearance in Sprague-Dawley rat at 1 mg/kg, iv incubated for 24 hrs by LC/MS/MS method; format: ADME, organism-based; conditions: in vivo; how it was run: as §1
[8] = AUC (0 to infinity) in Sprague-Dawley rat at 1 mg/kg, iv by LC/MS/MS method; format: ADME, organism-based; set-up: dose 1 mg/kg, time infinity, route intravenous; conditions: in vivo; how it was run: as §1
NCI-H1975 [9] = assay: Antitumor activity against human NCI-H1975 cells xenografted in BALB/c mouse assessed as tumor growth inhibition at 50 mg/kg po, qd for 21 days; format: functional, organism-based
How it was run: (§2)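 Athymic mice received 2 × 10⁶ tumour cells subcutaneously in the right flank. At 100–300 mm³ they were randomised to control and treatment groups (n = 6); controls received vehicle alone. Tumour volume = length × width²/2 and RTV = Vt/V0.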

[10] = Elimination half-life in Sprague-Dawley rat at 1 mg/kg, iv incubated for 24 hrs by LC/MS/MS method; format: ADME, organism-based; conditions: in vivo, read-out: beta t1/2 (converted); how it was run: as §1
HCC827 = assay: Antitumor activity against human HCC827 cells xenografted in BALB/c mouse assessed as tumor growth inhibition at 5 mg/kg po, qd for 12 days; format: functional, organism-based; how it was run: as §2
A-431 = assay: Antitumor activity against human A431 cells xenografted in BALB/c mouse assessed as tumor growth inhibition at 5 mg/kg po, qd for 18 days; format: functional, organism-based; how it was run: as §2
NCI-H1975 [11] = assay: Antitumor activity against human NCI-H1975 cells xenografted in BALB/c mouse assessed as tumor growth inhibition at 30 mg/kg po, qd for 21 days relative to control; format: functional, organism-based; how it was run: as §2

Sequence of Epidermal growth factor receptor (P00533 whole entry): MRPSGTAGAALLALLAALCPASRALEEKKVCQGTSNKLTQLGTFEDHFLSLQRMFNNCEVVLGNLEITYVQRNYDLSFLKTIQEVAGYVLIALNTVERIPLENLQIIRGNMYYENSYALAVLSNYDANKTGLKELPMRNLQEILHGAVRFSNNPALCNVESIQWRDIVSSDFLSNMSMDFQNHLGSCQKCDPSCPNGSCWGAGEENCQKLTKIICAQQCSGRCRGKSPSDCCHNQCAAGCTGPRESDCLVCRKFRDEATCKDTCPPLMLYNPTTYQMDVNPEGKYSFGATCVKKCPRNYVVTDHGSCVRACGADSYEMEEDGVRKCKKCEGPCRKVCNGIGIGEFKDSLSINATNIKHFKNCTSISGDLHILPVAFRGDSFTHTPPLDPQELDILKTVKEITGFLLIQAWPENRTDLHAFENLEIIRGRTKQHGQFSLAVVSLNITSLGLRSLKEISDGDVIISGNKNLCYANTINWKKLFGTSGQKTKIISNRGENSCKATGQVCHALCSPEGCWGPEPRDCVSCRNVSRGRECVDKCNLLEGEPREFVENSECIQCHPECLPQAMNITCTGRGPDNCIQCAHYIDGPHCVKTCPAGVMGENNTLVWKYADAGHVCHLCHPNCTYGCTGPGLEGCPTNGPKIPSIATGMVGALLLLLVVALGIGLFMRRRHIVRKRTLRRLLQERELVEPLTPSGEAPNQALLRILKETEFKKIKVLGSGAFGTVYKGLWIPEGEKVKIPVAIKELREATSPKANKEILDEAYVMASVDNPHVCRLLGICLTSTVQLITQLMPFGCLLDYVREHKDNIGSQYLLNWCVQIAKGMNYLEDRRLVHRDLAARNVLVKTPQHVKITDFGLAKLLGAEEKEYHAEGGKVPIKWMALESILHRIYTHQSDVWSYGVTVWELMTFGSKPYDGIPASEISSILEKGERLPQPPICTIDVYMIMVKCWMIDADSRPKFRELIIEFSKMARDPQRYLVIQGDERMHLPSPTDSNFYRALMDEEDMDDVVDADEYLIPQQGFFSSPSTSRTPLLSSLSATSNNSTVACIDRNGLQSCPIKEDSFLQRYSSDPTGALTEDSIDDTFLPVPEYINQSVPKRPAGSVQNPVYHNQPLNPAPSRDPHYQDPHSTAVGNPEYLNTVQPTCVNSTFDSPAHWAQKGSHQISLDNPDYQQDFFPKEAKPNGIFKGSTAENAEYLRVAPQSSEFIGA

| IC50 [1] | Compound | further results |
| --- | --- | --- |
| 0.007 µM | CC(C)NC/C=C/C(=O)Nc1cc2c(Nc3ccc(F)c(Cl)c3)ncnc2cc1O[C@H]1CCOC1 | Vd [3]: 6.5 L/kg; MRT [4]: 8.8 h; AUC(0-t) at 24 h [5]: 0.166 µg·h/mL; bioavailability [6]: < 5%; GI50 (NCI-H1975 [2]): 0.0224 µM; clearance [7]: 5.4 L/h/kg; AUC(0-inf) [8]: 0.197 µg·h/mL; TGI (NCI-H1975 [9]): inactive; half-life [10]: 9.9 h |
| > 1 µM | COCCOc1cc2ncnc(Nc3ccc(OCc4cccc(F)c4)c(Cl)c3)c2cc1NC(=O)/C=C/CN(C)C | – |
| 0.0054 µM | COCCOc1cc2ncnc(Nc3ccc(OCc4ccccn4)c(Cl)c3)c2cc1NC(=O)/C=C/CN(C)C | – |
| 0.0055 µM | CCOc1cc2ncnc(Nc3ccc(F)c(Cl)c3)c2cc1NC(=O)/C=C/CN(C)C1CC1 | GI50 (NCI-H1975 [2]): 0.16 µM |
| > 1 µM | C=CC(=O)Nc1cc2c(Nc3ccc(Cl)c(C(F)(F)F)c3)ncnc2cc1OCCOC | – |
| 0.0722 µM | C=CC(=O)Nc1cc2c(Nc3ccc(OCc4cccc(F)c4)cc3)ncnc2cc1O[C@H]1CCOC1 | – |
| 0.0322 µM | C#Cc1cccc(Nc2ncnc3cc(O[C@H]4CCOC4)c(NC(=O)C=C)cc23)c1 | – |
| 0.105 µM | C=CC(=O)Nc1cc2c(Nc3ccc(Cl)c(C(F)(F)F)c3)ncnc2cc1O[C@H]1CCOC1 | – |
| 0.109 µM | O=C(/C=C/CN1CC[S+]([O-])CC1)Nc1cc2c(Nc3ccc(F)c(Cl)c3)ncnc2cc1O[C@H]1CCOC1 | – |
| 0.52 µM | O=C1CCN(C/C=C/C(=O)Nc2cc3c(Nc4ccc(F)c(Cl)c4)ncnc3cc2O[C@H]2CCOC2)CC1 | – |
| 0.0021 µM | COCCOc1cc2ncnc(Nc3ccc(F)c(Cl)c3)c2cc1NC(=O)/C=C/CN1CCCCC1 | GI50 (NCI-H1975 [2]): 0.0923 µM |
| 0.574 µM | COCCOc1cc2ncnc(Nc3ccc(Cl)c(C(F)(F)F)c3)c2cc1NC(=O)/C=C/CN(C)C | – |
| 0.0033 µM | C#Cc1cccc(Nc2ncnc3cc(OC)c(NC(=O)/C=C/CN(C)C4CC4)cc23)c1 | GI50 (NCI-H1975 [2]): 0.0705 µM |
| 0.102 µM | C=CC(=O)Nc1cc2c(Nc3ccc(OCc4cccc(F)c4)c(Cl)c3)ncnc2cc1OCCOC | – |
| 0.0053 µM | O=C(/C=C/CN1CCCCC1)Nc1cc2c(Nc3ccc(F)c(Cl)c3)ncnc2cc1O[C@H]1CCOC1 | GI50 (NCI-H1975 [2]): 0.168 µM |
| 0.102 µM | COCCOc1cc2ncnc(Nc3ccc(NC(=O)/C=C/CN(C)C)c(C(F)(F)F)c3)c2cc1NC(=O)/C=C/CN(C)C | – |
| > 1 µM | COc1cc2ncnc(Nc3ccc(F)c(Cl)c3)c2cc1NC(=O)/C=C/CN1CC[S+]([O-])CC1 | – |
| 0.357 µM | COCCOc1cc2ncnc(Nc3ccc(F)c(Cl)c3)c2cc1NC(=O)/C=C/CN1CC[S+]([O-])CC1 | – |
| 0.115 µM | C=CC(=O)Nc1cc2c(Nc3ccc(NC(=O)C=C)c(C(F)(F)F)c3)ncnc2cc1OCCOC | – |
| 0.091 µM | COCCOc1cc2ncnc(Nc3ccc(OCc4cccc(F)c4)cc3)c2cc1NC(=O)/C=C/CN(C)C | – |
| 0.1 µM | C=CC(=O)Nc1cc2c(Nc3ccc(OCc4ccccn4)cc3)ncnc2cc1O[C@H]1CCOC1 | – |
| 0.0012 µM | C#Cc1cccc(Nc2ncnc3cc(O[C@H]4CCOC4)c(NC(=O)/C=C/CN(C)C)cc23)c1 | – |
| 0.009 µM | CN(C)C/C=C/C(=O)Nc1cc2c(Nc3ccc(OCc4ccccn4)cc3)ncnc2cc1O[C@H]1CCOC1 | – |
| 0.141 µM | COc1cc2ncnc(Nc3ccc(F)c(Cl)c3)c2cc1NC(=O)/C=C/CNC1CC(F)(F)C1 | GI50 (NCI-H1975 [2]): 0.0987 µM |
| 0.0096 µM | O=C(/C=C/CNC1CC1)Nc1cc2c(Nc3ccc(F)c(Cl)c3)ncnc2cc1OC(F)F | GI50 (NCI-H1975 [2]): 0.0346 µM |
| 0.0269 µM | COc1cc2ncnc(Nc3ccc(F)c(Cl)c3)c2cc1NC(=O)/C=C/CN(C)C1CC1 | GI50 (NCI-H1975 [2]): 0.0322 µM |

The remaining lines, values behind:

| Compound | IC50 [1] | further results |
| --- | --- | --- |
| C=CC(=O)Nc1cc2c(Nc3ccc(F)c(C#N)c3)ncnc2cc1O[C@H]1CCOC1 | 0.167 µM | – |
| O=C(/C=C/CNC1CC1)Nc1cc2c(Nc3ccc(F)c(Cl)c3)ncnc2cc1OCC(F)(F)F | – | GI50 (NCI-H1975 [2]): 0.0203 µM |
| C#Cc1cccc(Nc2ncnc3cc(OC4CCN(C)CC4)c(NC(=O)/C=C/CN(C)C)cc23)c1 | 0.0081 µM | – |
| C#Cc1cccc(Nc2ncnc3cc(OC4CCOCC4)c(NC(=O)/C=C/CN(C)C)cc23)c1 | 0.006 µM | – |
| C=CC(=O)Nc1cc2c(Nc3ccc(OCc4cccc(F)c4)c(Cl)c3)ncnc2cc1O[C@H]1CCOC1 | 0.56 µM | – |
| COCCOc1cc2ncnc(Nc3ccc(F)c(C#N)c3)c2cc1NC(=O)/C=C/CN(C)C | > 1 µM | – |
| C#Cc1cccc(Nc2ncnc3cc(OC)c(NC(=O)/C=C/CN4CCCCC4)cc23)c1 | 0.0027 µM | GI50 (NCI-H1975 [2]): 0.0489 µM |
| CN(C)C/C=C/C(=O)Nc1cc2c(Nc3ccc(F)c(C#N)c3)ncnc2cc1O[C@H]1CCOC1 | 0.147 µM | – |
| CCOc1cc2ncnc(Nc3ccc(F)c(Cl)c3)c2cc1NC(=O)/C=C/CN(C1CC1)C1CC1 | > 1 µM | – |
| CN(C)C/C=C/C(=O)Nc1cc2c(Nc3ccc(OCc4cccc(F)c4)cc3)ncnc2cc1O[C@H]1CCOC1 | 0.134 µM | – |
| CN(C)C/C=C/C(=O)Nc1cc2c(Nc3ccc(OCc4cccc(F)c4)c(Cl)c3)ncnc2cc1O[C@H]1CCOC1 | 0.51 µM | – |
| C#Cc1cccc(Nc2ncnc3cc(O[C@H]4CCOC4)c(NC(=O)/C=C/CN4CCCCC4)cc23)c1 | 0.0053 µM | GI50 (NCI-H1975 [2]): 0.0401 µM |
| COCCOc1cc2ncnc(Nc3ccc(Br)cc3F)c2cc1NC(=O)/C=C/CN(C)C | 0.003 µM | – |
| CN(C)C/C=C/C(=O)Nc1cc2c(Nc3ccc(F)c(Cl)c3)ncnc2cc1O[C@H]1CCOC1 [AFATINIB] | – | Vd [3]: 10.8 L/kg; MRT [4]: 10.6 h; AUC(0-t) at 24 h [5]: 0.277 µg·h/mL; bioavailability [6]: 62.3%; GI50 (NCI-H1975 [2]): 0.107 µM; clearance [7]: 3.25 L/h/kg; AUC(0-inf) [8]: 0.325 µg·h/mL; half-life [10]: 9.6 h |
| O=C(/C=C/CN(C1CC1)C1CC1)Nc1cc2c(Nc3ccc(F)c(Cl)c3)ncnc2cc1O[C@H]1CCOC1 | > 1 µM | – |
| CN(C)C/C=C/C(=O)Nc1cc2c(Nc3ccc(OCc4ccccn4)c(Cl)c3)ncnc2cc1O[C@H]1CCOC1 | 0.0081 µM | – |
| C#Cc1cccc(Nc2ncnc3cc(OCCOC)c(NC(=O)C=C)cc23)c1 | 0.0018 µM | – |
| C=CC(=O)Nc1cc2c(Nc3ccc(F)c(Cl)c3)ncnc2cc1O[C@H]1CCOC1 | 0.0058 µM | – |
| COCCOc1cc2ncnc(Nc3ccc(F)c(Cl)c3)c2cc1NC(=O)/C=C/CN(C)C | 0.0012 µM | – |
| C=CC(=O)Nc1cc2c(Nc3ccc(F)c(C#N)c3)ncnc2cc1OCCOC | 0.196 µM | – |
| CN(C)C/C=C/C(=O)Nc1cc2c(Nc3ccc(F)c(Cl)c3)ncnc2cc1O[C@H]1CCOC1 | – | TGI (HCC827): Active; TGI (A-431): Active; TGI (NCI-H1975 [11]): Active |
| C=CC(=O)Nc1cc2c(Nc3ccc(Br)cc3F)ncnc2cc1O[C@H]1CCOC1 | 0.121 µM | – |
| COc1cc2ncnc(Nc3ccc(F)c(Cl)c3)c2cc1NC(=O)/C=C/CN1CCCCC1 [DACOMITINIB ANHYDROUS] | – | GI50 (NCI-H1975 [2]): 0.123 µM |
| COCCOc1cc2ncnc(Nc3ccc(OCc4ccccn4)cc3)c2cc1NC(=O)/C=C/CN(C)C | 0.01 µM | – |
| C#Cc1cccc(Nc2ncnc3cc(O[C@H]4CCOC4)c(NC(=O)/C=C/CNC(C)C)cc23)c1 | 0.0064 µM | Vd [3]: 7.4 L/kg; MRT [4]: 2.6 h; AUC(0-t) at 24 h [5]: 0.0926 µg·h/mL; bioavailability [6]: < 5%; GI50 (NCI-H1975 [2]): 0.0198 µM; clearance [7]: 10.2 L/h/kg; AUC(0-inf) [8]: 0.105 µg·h/mL; TGI (NCI-H1975 [9]): inactive; half-life [10]: 1.5 h |
| C#Cc1cccc(Nc2ncnc3cc(OCC)c(NC(=O)/C=C/CN4CCCCC4)cc23)c1 | 0.0061 µM | GI50 (NCI-H1975 [2]): 0.0304 µM |
| COCCOc1cc2ncnc(Nc3ccc(F)c(Cl)c3)c2cc1NC(=O)/C=C/CN(C)C1CC1 | 0.0089 µM | GI50 (NCI-H1975 [2]): 0.0871 µM |
| COc1cc2ncnc(Nc3ccc(F)c(Cl)c3)c2cc1NC(=O)/C=C/CN(C1CC1)C1CC1 | > 1 µM | – |
